Fewer inactive variants are shown than the library holds.

The labels stand for the following.
B1: tRNA (parent)
chain: GUUCCGUUGGCGUAAUGGUAACGCGUCUCCCUCCUAAGGAGAAGACUGCGGGUUCGAGUCCCGUACGGAACG

The variants in this series derive from B1. Nature of the series: yeast fitness relative to wild type (ratio to wild type); higher = fitter; tRNA-Arg(CCU), competitive growth, 37 C, YPD. An outline of the steps: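 Amplicons of the tRNA-Arg(CCU) gene were sequenced, 100-nucleotide paired-end, from the start population and from each end population of a pooled yeast competition. The competition, in six parallel replicates, lasted 24 hours in YPD at 37°C. Fitness relative to wild type was calculated from changes in genotype frequencies. Genotypes had to have ≥ 100 starting reads, and estimates < 0.5 were set to 0.5.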
In the case of GUUCCGUUGGCGUAAUGGUAACGCGUCUCCCGCCUAAGCAGAAGACUGCGGGUUCGUGUCCGGUACGGAACG, the yeast fitness is not above 0.5.
As to GUUCCGUUGGCGUAAUGGUAACGCGUCUCCCGCCUAAGGAGAAGACGGCGGGUUCGAGUCCCGUACGGAACG, the yeast fitness was not above 0.5.
The figure for GUUCCGUUGGCGUAAUGGUAACGCGUCUCCCGCCUAAGGAGAAGACUGCGGGUUCGAGUCUCGUACUGAACG is not above 0.5; for GUUCCGUUGGCGUAAUGGUAACGCGUCUCCCGACUAAGGAGAAGACUGCGGGUUCGAGUCCCGUACGGAACG it is 0.601; for GUUCCGUUGGCGUAAUGGUAACGCGUCUCCCGGCUAAGGAGAAGACUGCGGGUUCGAGUCCCGUACGGAACG it is 0.59.
The figure for GUUCCGUUGGCGUAAUGGUAACGCGUCUCCCUACUAACGAGAAGACUGCAGGUUCGAGUCCCGUACGGAACG is not above 0.5; for GUUCCGUUGGCGUAAUGGUAACGCGUCUCCCUACUAAGGAGAAGACUGAGGGUUCGAGUCCCGUACGGAACG it is 0.597; for GUUCCGUUGGCGUAAUGGUAACGCGUCUCCCUACUAAGGAGAAGACUGCGGGUUGGAGUCCCGUAUGGAACG it is not above 0.5.
Consider GUUCCGUUGGCGUAAUGGUAACGCGUCUCCCGCCUAAGGAGAAGACUACGGGUUCGAGUCCCGUACGGAACG, for which the yeast fitness came out at 0.616.
The figure for GUUCCGUUGGCGUAAUGGUAACGCGUCUCCCUACUAAGGAGAAGACUGCGGGUUCGAGUCCCGUACGGGACG is 0.655; for GUUCCGUUGGCGUAAUGGUAACGCGUCUCCCUACUAAGGAGAAGACUGCGGGUUUGAGUCACGUACGGAACG it is 0.559.
The figure for GUUCCGUUGGCGUAAUGGUAACGCGUCUCCCUACUAAGGAGAAGGCUGUGGGUUCGAGUCCCGUACGGAUCG is not above 0.5.
GUUCCGUUGGCGUAAUGGUAACGCGUCUCCCUACUAAGGAGAAGACUGUGGGUUGGAGUCCCGUACGGAACG: the yeast fitness is not above 0.5.
On to GUUCCGUUGGCGUAAUGGUAACGCGUCUCCCUACUAGGCAGAAGACUGCGGGUUUGAGUCCCGUACGGAACG, for which the yeast fitness was not above 0.5.
The figure for GUUCCGUUGGCGUAAUGGUAACGCGUCUCCCGCCAAAGGAGAAGACUGCGGGUUCGAGUCCCGUUCGGAACG is not above 0.5; for GUUCCGUUGGCGUAAUGGUAACGCGUCUCCCUACUACGGAGAAGACUGCGGGUUCAAGUCCCGUGUGGAACG it is not above 0.5; for GUUCCGUUGGCGUAAUGGUAACGCGUCUCCCUACUAAGGAGGAGACUGCGGGUUCGAGUCCCGUACGGAACG it is 0.583.
The figure for GUUCCGUUGGCGUAAUGGUAACGCGUCUCCCUACUAAGGAGAAGUCUGCGGGUUCGAGUCCCGUAAGGAACG is not above 0.5; for GUUCCGUUGGCGUAAUGGUAACGCGUCUCCCGCUUAAGGAGAAGACUGCGGAUUCGAGUCCCGUACGGAACG it is 0.589.
The figure for GUUCCGUUGGCGUAAUGGUAACGCGUCUCCCUACUAAGGAGAAGACUGAGGGUUCGAGUACCGUACGGAACG is 0.714; for GUUCCGUUGGCGUAAUGGUAACGCGUCUCCCGCCUAAGGAAAAGACUGCGGGUUCGAGUGCCGUGCGGAACG it is 0.548; for GUUCCGUUGGCGUAAUGGUAACGCGUCUCCCUACUAAGGAGAAGACUGCGGGUUCGAGUUCCGUACGGAACG it is not above 0.5.
GUUCCGUUGGCGUAAUGGUAACGCGUCUCCCUACUUGGGAGAAGACUGCGGGUUCGAGUCCCGUACGGAACG: the yeast fitness was not above 0.5.
The figure for GUUCCGUUGGCGUAAUGGUAACGCGUCUCCCUACUAAGGAGAAGAAUGCGGGUUCGAGUCCCGUACAGAACG is not above 0.5.
On to GUUCCGUUGGCGUAAUGGUAACGCGUCUCCCUACUAAAGCGAGGACUGCGCGUUCGAGUCGCGUACGGAACG, for which the yeast fitness was not above 0.5.
The figure for GUUCCGUUGGCGUAAUGGUAACGCGUCUCCCGCCUAAGGAGAAGACUGCGGGUUCGACUCCCGUUCGGAACG is not above 0.5.
As for GUUCCGUUGGCGUAAUGGUAACGCGUCUCCCUACUAAGGAGAAGAAUGCGGGUUCGAAUCCCGUACGGAGCG, the yeast fitness is not above 0.5.
On to GUUCCGUUGGCGUAAUGGUAACGCGUCUCCCGCCUAAGGAGAAGAAUGCGGGUUCGAGUCCCGUACGGAACG, for which the yeast fitness is 0.667.
For the variant GUUCCGUUGGCGUAAUGGUAACGCGUCUCCCGCCUAAGGAGAAGAUUGCGGGUUCGAGUCCCGUACGGAACG, the yeast fitness is 0.562.
On to GUUCCGUUGGCGUAAUGGUAACGCGUCUCCCUACUAAGGAGAAGACUGGGGGUUCGAGUCCCGUACCGAACG, for which the yeast fitness stood at 0.548.
Regarding GUUCCGUUGGCGUAAUGGUAACGCGUCUCCCUAGUAAGGAGAAGACUGCGGGUUCGUGUCCCGUACGGAACG, the yeast fitness was not above 0.5.
The figure for GUUCCGUUGGCGUAAUGGUAACGCGUCUCCCGCCAAAGGAGAAGACUGCGGGUUCGAGUCCCGUACGGAACG is not above 0.5; for GUUCCGUUGGCGUAAUGGUAACGCGUCUCCCGCCUAAGGAGAAGACUGCGGGUUCGAGUCCCAUACGGAACG it is 0.557; for GUUCCGUUGGCGUAAUGGUAACGCGUCUCCCUACUAAGGAGGAGACUGCGGGUUCGAGUCCCGUACGGAUCG it is not above 0.5.
The figure for GUUCCGUUGGCGUAAUGGUAACGCGUCUCCCUACUCAGGAGAAGACUGCGGGUUCGAGUCCCCUAGGGAACG is 0.53; for GUUCCGUUGGCGUAAUGGUAACGCGUCUCCCUACUAAGGAGAAGACUGCGGGUUCGAGUGCCGUACGGAGCG it is not above 0.5; for GUUCCGUUGGCGUAAUGGUAACGCGUCUCCCGCCGCAGGAGAAGACUGCGGGUCCGAGUCCCGUACGGAACG it is not above 0.5.
